{"data": "Experimental data gathered from unrelated publications", "effect on": "enzyme activity", "action": "inhibitor", "IGF1R": "Insulin-like growth factor 1 receptor (IGF1R, Homo sapiens, UniProt P08069)", "IGF1R phosphorylated": "Insulin-like growth factor 1 receptor, phosphorylated (IGF1R, Homo sapiens, UniProt P08069)", "note": "Compare with care: the assays were run in different laboratories."}
{"SMILES": "Cc1[nH]c(/C=C2\\C(=O)Nc3ccc(F)cc32)c(C)c1C(=O)N[C@H]1CCN(C(=O)N(C)C)C1", "target": "IGF1R", "concentration": "0.1 µM", "remaining activity": "115%"}
{"SMILES": "COc1cc(Nc2cnc(C#N)c(O[C@H](C)CN(C)C)n2)ncc1-c1cnn(C)c1", "target": "IGF1R", "technique": "radiometric", "concentration": "1 µM", "remaining activity": "100%"}
{"SMILES": "Cc1ccc(NC(=O)c2ccc(C)c(C(F)(F)F)c2)cc1C#Cc1nn(C2CCC(O)CC2)c2ncnc(N)c12 (stereo not shown)", "target": "IGF1R phosphorylated", "concentration": "10 µM", "remaining activity": "91%"}
{"SMILES": "O=C(Nc1cnn(-c2csc(C(=O)NC3COC3)c2)c1)Nc1ccccc1Cl", "target": "IGF1R", "concentration": "5 µM", "remaining activity": "95.8%"}
{"SMILES": "Cn1c(=O)n(-c2ccc(C(C)(C)C#N)cc2)c2c3cc(-c4cnc5ccccc5c4)ccc3ncc21", "target": "IGF1R", "concentration": "10 µM", "remaining activity": "72%"}
{"SMILES": "CCN(CC)CCNC(=O)c1c(C)[nH]c(/C=C2\\C(=O)Nc3ccc(F)cc32)c1C", "target": "IGF1R", "concentration": "0.1 µM", "remaining activity": "75%"}
{"SMILES": "FC(F)c1nc2ccccc2n1-c1nc(N2CCOCC2)nc(N2CCOCC2)n1", "target": "IGF1R", "concentration": "10 µM", "remaining activity": "87%"}
{"SMILES": "Nc1nc(NC2CCCCC2)sc1C(=O)c1ccccc1", "target": "IGF1R", "concentration": "10 µM", "remaining activity": "80%"}
{"SMILES": "O=C(Nc1cnn(-c2csc(C(=O)NC3COC3)c2)c1)Nc1c(F)cccc1Cl", "target": "IGF1R", "concentration": "5 µM", "remaining activity": "94.9%"}
{"SMILES": "Cc1cnc(NC2CCOCC2)nc1-n1cnc(C(=O)NC(CN)c2cc(F)cc(Cl)c2)c1 (stereo not shown)", "target": "IGF1R", "technique": "radiometric", "concentration": "1 µM", "remaining activity": "103%"}
{"SMILES": "CCN(CC)c1ccc(C2=NNC(=O)CC2C)cc1[N+](=O)[O-] (stereo not shown)", "target": "IGF1R", "concentration": "10 µM", "remaining activity": "86%"}
{"SMILES": "CC(C)(C)c1nc2c(s1)c1nc(N)ncc1c1ccc(NS(=O)(=O)c3c(F)cccc3F)c(F)c12", "target": "IGF1R", "technique": "radiometric", "concentration": "1 µM", "remaining activity": "100%"}
{"SMILES": "CCCOc1ccc(OC)c(F)c1C(=O)c1ccc(C(=O)N[C@@H]2CNC[C@H]2NC(=O)c2ccc3[nH]ncc3c2)cc1", "target": "IGF1R phosphorylated", "concentration": "10 µM", "remaining activity": "76%"}
